RGS4 block = RGS4 inhibitors, primary screen, cell-based, HEK293 M3R inducible RGS4, calcium flux; Fluo-4 calcium flux; stronger effect = higher value; triggered by carbachol at its EC20; B-score at 10 µM; 0.45% of 310,000 active;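 active = B-score, a plate-corrected calcium signal, over three deviations above library mean, with baseline fluorescence within five deviations of library mean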;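 note: RGS4 expression induced by doxycycline in cells with stable M3 receptor; B-score is computed from the integrated fluorescence ratio over baseline after carbachol; higher B-score means a larger calcium signal and so more RGS4 inhibition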
Target sequence (P49798 whole entry, looked up): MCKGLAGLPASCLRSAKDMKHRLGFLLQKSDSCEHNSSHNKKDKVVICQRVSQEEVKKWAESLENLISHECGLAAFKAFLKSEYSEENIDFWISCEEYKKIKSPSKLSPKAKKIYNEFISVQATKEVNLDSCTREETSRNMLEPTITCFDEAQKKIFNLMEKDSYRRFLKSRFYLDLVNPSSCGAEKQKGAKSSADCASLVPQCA
MrgX1 antag = antagonists of human MrgX1 receptor, primary screen, HEK293 cells, Fluo-4 calcium flux | Mas-related G-protein coupled receptor member X1 (Homo sapiens), Q96LB2 | BAM8-22 antagonism; stronger effect = lower value | B-score at 10 µM | 1.3% of 310,000 active;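 active = calcium-response B-score plate-corrected more than 3 library SD below zero, starting fluorescence within 5 deviations, no agonist response on first addition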;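 note: peak minus trough fluorescence over baseline after final BAM8-22 challenge near maximal dose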
Target sequence (Q96LB2 whole entry, looked up): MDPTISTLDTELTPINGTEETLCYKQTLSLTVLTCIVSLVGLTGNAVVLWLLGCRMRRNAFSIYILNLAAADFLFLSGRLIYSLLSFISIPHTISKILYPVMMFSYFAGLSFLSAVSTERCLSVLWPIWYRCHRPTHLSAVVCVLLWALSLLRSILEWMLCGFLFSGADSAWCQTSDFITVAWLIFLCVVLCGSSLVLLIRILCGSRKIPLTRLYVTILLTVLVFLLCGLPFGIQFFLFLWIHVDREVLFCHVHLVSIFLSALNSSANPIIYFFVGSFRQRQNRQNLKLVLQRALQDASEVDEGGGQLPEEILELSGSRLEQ
MrgX1 ag = agonists of human MrgX1 receptor, primary screen, HEK293 cells, Fluo-4 calcium flux; Mas-related G-protein coupled receptor member X1 (Homo sapiens), Q96LB2; Fluo-4 calcium fluorescence, agonist mode; stronger effect = higher value; B-score at 10 µM; 0.44% of 310,000 active; AID 588627, 2011;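 active = calcium response B-score plate-corrected fluorescence ratio at least 3 library SD, with starting fluorescence B-score inside 5 SD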
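Assay system: MrgX1-expressing HEK293 cells / Amount: fifteen thousand cells per well / Doses: test compound in the initial addition of three / Timing: cells plated overnight, dye loaded 0.5 h 37 °C, 0.5 h room temperature / Technique: kinetic calcium dye fluorescence, Fluo-4 NW / Control set: positive and negative controls per plate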
MrgX1 PAM = positive allosteric modulators of MrgX1, primary screen, HEK293 cells, Fluo-4 calcium flux. FDSS; stronger effect = higher value. B-score at 10 µM. 0.63% of 310,000 active. AID 588675, 2011;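 active = plate-corrected calcium response at least 3 library SD above typical, normal starting fluorescence, not activating the receptor alone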;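 note: compound read alongside a low EC10 to EC30 dose of BAM8-22 agonist; peak minus trough fluorescence over baseline measured at the second addition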
RGS4 act = RGS4 potentiators or activators, primary screen, cell-based, HEK293 M3R inducible RGS4, calcium flux; 0.92% of 310,000 active; B-score at 10 µM; carbachol calcium flux Fluo4; stronger effect = lower value;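 active = B-score of the integrated calcium signal more than 4 SD below the library mean, with starting fluorescence not abnormally high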;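 note: negative B-score means reduced calcium response which marks RGS4 activation or potentiation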
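Assay system: HEK293 FlpIn-TREx cells, stable M3R, doxycycline-inducible RGS4 / Probe or stimulus: carbachol, ECmax concentration / Times: overnight RGS4 induction, 30 min dye load 37 °C, 20 min compound RT / Signal: kinetic calcium fluorescence imaging with Fluo4-AM dye, 2 µM / Measure: Agonist-evoked peak-minus-minimum fluorescence over baseline, integrated ratio, B score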
MrgX1 ant reconf = MrgX1 receptor antagonists, duplicate retest, confirmation, HEK293 cells, Fluo-4 calcium flux; shares compounds with MrgX1 antag; AID 602420, 2012; 19% of 2,300 active; remaining BAM8-22 calcium response % of control (stronger effect = lower value), % at 10 µM; BAM8-22 calcium flux; stronger effect = lower value;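 active = remaining agonist calcium response no higher than 100% minus 3 SD of agonist-only control wells, with starting fluorescence near control levels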;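 note: agonist BAM8-22 given at a near maximal EC90 to ECmax level; peak minus minimum fluorescence divided by baseline after agonist addition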
HEK293 Ca flux = nonspecific calcium signal in parental HEK293, confirmation, counter-screen for MrgX1 antagonist project, parental HEK293 cells, Fluo-4 calcium flux | shares compounds with MrgX1 antag | Fluo-4 calcium fluorescence, FDSS | fluorescence ratio F(max-min)/F0 at 10 µM | 2% of 4,000 active | AID 624111, 2012;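 active = duplicate-averaged calcium fluorescence ratio at least three times the standard deviation of buffer wells, a nonspecific response in parental cells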
HEK293 Ca counter = calcium response in parental HEK293 cells, primary screen, counter-screen for MrgX1 allosteric activator project, cell-based, Fluo-4 calcium flux, duplicate | Fluo-4 fluorescence ratio; stronger effect = higher value | fluorescence ratio F(max-min)/F0 at 10 µM | 0.4% of 4,000 active | shares compounds with MrgX1 antag;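 active = calcium fluorescence ratio, averaged over duplicates, at least 3 SD of the buffer-well ratio, meaning a nonspecific response in receptor-free cells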;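 note: untransfected parental HEK293 lacking MrgX1 used as counterscreen for MrgX1 allosteric activators; fluorescence change taken during the second addition on a kinetic imager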
HEK293 Ca cntr2 = calcium response in parental HEK293 cells, primary screen, counter-screen for MrgX1 agonist project, cell-based, Fluo-4 calcium flux, duplicate, agonist mode; 8.7% of 4,000 active; Fluo-4 calcium fluorescence (FDSS); stronger effect = higher value; fluorescence ratio F(max-min)/F0 at 10 µM; shares compounds with MrgX1 antag;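 active = calcium fluorescence ratio at least three times the spread of buffer wells, meaning a non-specific response in parental cells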
Large screens that a line does not name were inactive (follow-up assays come after a bar, where shown). Only some compounds are listed: those with a hit (about 3.5% of all), similar ones and a draw of the others.

CN1CCN(c2nc(-c3ccc(Cl)cc3Cl)nc3ccccc23)CC1	none
CCOc1cc(/C=C(\C#N)C(=O)Nc2cccc(C(=O)O)c2)cc(Br)c1OC(=O)c1ccc(OC)cc1	MrgX1 antag -10, RGS4 act -8.1 | MrgX1 ant reconf inactive | HEK293 Ca flux inactive | HEK293 Ca counter inactive | HEK293 Ca cntr2 50
CN1CCN(c2ccc(Cl)cc2NC(=O)CN2C(=O)NC(C)(c3ccccc3)C2=O)CC1 (stereo not given)	MrgX1 antag -4.5 | MrgX1 ant reconf inactive | HEK293 Ca flux inactive | HEK293 Ca counter inactive | HEK293 Ca cntr2 inactive
C[C@H]1O[C@H](O[C@H]2[C@H](O[C@@H]3CC[C@@]4(C)C(CC[C@]5(C)C4CC=C4[C@@H]6CC(C)(C)CC[C@]6(C(=O)O[C@@H]6O[C@H](CO)[C@@H](O)[C@H](O)[C@H]6O)CC[C@]45C)C3(C)C)O[C@H](C(=O)O)[C@@H](O)[C@@H]2O)[C@@H](O)[C@@H](O)[C@@H]1O (stereo not given in full)	none (no result: RGS4 block, RGS4 act)
COc1ccc(OCc2nc3ccc(S(=O)(=O)Nc4ccccc4Cl)cc3[nH]2)cc1	MrgX1 antag -6.12 | MrgX1 ant reconf inactive | HEK293 Ca flux inactive | HEK293 Ca counter inactive | HEK293 Ca cntr2 inactive
O=C(O)Cn1cc(C(=O)c2ccco2)c2ccccc21	MrgX1 antag -7.9 | MrgX1 ant reconf inactive | HEK293 Ca flux inactive | HEK293 Ca counter inactive | HEK293 Ca cntr2 inactive
Nc1nc(Oc2ccc(F)cc2)c(Br)c(=O)[nH]1	none
CC(C)(C)c1cc(CCC(=O)NN)cc(C(C)(C)C)c1O	none
COc1cc2c(cc1NC(=O)CSc1ccc(C)cc1)oc1ccccc12	none
COC(=O)c1cccnc1NC(=S)NC1CCCCC1	MrgX1 antag -4.8 | MrgX1 ant reconf inactive | HEK293 Ca flux inactive | HEK293 Ca counter inactive | HEK293 Ca cntr2 inactive
O=C(Nc1ccc(F)cc1)Nc1ccc2c(c1)OCO2	MrgX1 antag -4.8 | MrgX1 ant reconf inactive | HEK293 Ca flux inactive | HEK293 Ca counter inactive | HEK293 Ca cntr2 inactive
Cc1ccc(S(=O)(=O)c2cc3c(=O)n4ccccc4nc3n(Cc3ccco3)c2=N)cc1	MrgX1 antag -4.61 | MrgX1 ant reconf 76.1% | HEK293 Ca flux inactive | HEK293 Ca counter inactive | HEK293 Ca cntr2 inactive
Cc1cc(C)c(S(=O)(=O)Nc2ccc(O)cc2)c(C)c1	none
COc1ccc(CC(=O)Nc2ccc(S(=O)(=O)Nc3cc(C)on3)cc2)cc1OC	none
CCOc1ccc(NC(=O)CS(=O)(=O)c2cn(C)c3ccccc23)cc1	MrgX1 antag -8 | MrgX1 ant reconf inactive | HEK293 Ca flux inactive | HEK293 Ca counter inactive | HEK293 Ca cntr2 inactive
Cc1c(C(=O)NCCC2=CCCCC2)sc2ncnc(N3CCCCC3C)c12 (stereo not given)	none
COc1ccc(Nc2cc(C)nc(N)n2)cc1	none
COc1cccc(-c2ccc(NC(=O)C3CCCN(Cc4cnn(C)c4C)C3)cc2)c1 (stereo not given)	none
O=C(O)CCC(=O)NCC1OCCc2ccccc21 (stereo not given)	MrgX1 antag -8.6 | MrgX1 ant reconf inactive | HEK293 Ca flux inactive | HEK293 Ca counter inactive | HEK293 Ca cntr2 inactive
CCc1sc(NC(=O)COC)nc1-c1ccccc1	MrgX1 antag -4.6 | MrgX1 ant reconf inactive | HEK293 Ca flux inactive | HEK293 Ca counter inactive | HEK293 Ca cntr2 inactive

Compound activity (PubChem)
